≈ marks a conversion by molar mass, not a printed value.
Assays:
Androgen receptor = target: T1, Androgen receptor (Homo sapiens, UniProt P10275); assay: Modulation of human androgen receptor expressed in African green monkey CV1 cells after 24 hrs by luciferase reporter gene assay; assay type: cell-based, CV-1
T1 sequence (P10275 whole entry): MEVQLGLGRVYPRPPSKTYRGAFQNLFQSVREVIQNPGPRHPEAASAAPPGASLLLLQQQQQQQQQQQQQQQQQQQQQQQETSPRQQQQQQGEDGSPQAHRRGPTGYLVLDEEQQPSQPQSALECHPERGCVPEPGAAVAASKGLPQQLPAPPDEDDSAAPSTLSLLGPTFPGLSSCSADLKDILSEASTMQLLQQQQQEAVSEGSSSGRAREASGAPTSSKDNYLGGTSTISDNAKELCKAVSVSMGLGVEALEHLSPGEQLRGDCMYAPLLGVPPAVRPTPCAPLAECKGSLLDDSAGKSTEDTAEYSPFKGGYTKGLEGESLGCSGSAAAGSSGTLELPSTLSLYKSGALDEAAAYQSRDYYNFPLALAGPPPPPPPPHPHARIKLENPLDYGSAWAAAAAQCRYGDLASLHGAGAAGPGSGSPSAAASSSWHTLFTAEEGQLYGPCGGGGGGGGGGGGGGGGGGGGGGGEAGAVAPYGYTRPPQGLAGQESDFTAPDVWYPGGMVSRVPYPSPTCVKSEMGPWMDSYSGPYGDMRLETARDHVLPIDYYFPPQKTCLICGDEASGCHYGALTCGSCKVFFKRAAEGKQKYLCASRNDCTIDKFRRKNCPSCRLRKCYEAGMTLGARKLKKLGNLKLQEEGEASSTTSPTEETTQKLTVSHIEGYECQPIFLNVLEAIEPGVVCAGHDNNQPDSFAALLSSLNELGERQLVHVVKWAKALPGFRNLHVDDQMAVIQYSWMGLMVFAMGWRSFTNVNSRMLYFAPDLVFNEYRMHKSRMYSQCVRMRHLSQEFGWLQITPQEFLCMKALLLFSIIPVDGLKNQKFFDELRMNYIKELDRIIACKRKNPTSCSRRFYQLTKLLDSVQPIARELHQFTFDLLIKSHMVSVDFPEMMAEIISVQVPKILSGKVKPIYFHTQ
Outline: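 Functional AR activity is read out by a luciferase reporter gene assay in mammalian cells transfected with the human AR gene. EC50 is derived from the response and reported as pEC50 (−log EC50).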

[1] = Half life in Wistar Han rat at 5 mg/kg, administered as single dose via oral gavage by LC-MS/MS analysis; assay type: ADME, organism-based; conditions: in vivo
[2] = Oral bioavailability in Wistar Han rat at 10 mg/kg, administered as single dose via oral gavage by LC-MS/MS analysis; assay type: ADME, organism-based; conditions: in vivo
[3] = Kinetic aqueous solubility of the compound in PBS at pH 7.4 after 1 hr by chemiluminescent nitrogen detection method; assay type: physicochemical; conditions: read-out: Kinetic_solubility
Outline: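 High-throughput kinetic aqueous solubility at pH 7.4. The test compound is added from a DMSO stock, and dissolved compound is quantified by chemiluminescent nitrogen detection (CLND).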

[4] = […] in iv dosed Wistar Han rat administered as single dose by LC-MS/MS analysis; assay type: ADME, organism-based; conditions: in vivo

| Compound | EC50 (Androgen receptor) | further results |
| --- | --- | --- |
| N#Cc1ccc(C(O)(C2CCCC2)C(F)(F)F)cc1Cl (stereo not drawn) | 3.16 nM | – |
| Cc1c(C(O)(C#CC(C)(C)C)C(F)(F)F)ccc(C#N)c1Cl (stereo not drawn) | 79.4 nM | – |
| C/C=C(\C)C(O)(c1ccc(C#N)c(C(F)(F)F)c1)C(F)(F)F (stereo not drawn) | 39.8 nM | – |
| Cc1c(C#N)ccc(C(C)(O)C(F)(F)F)c1C (stereo not drawn) | 2510 nM | – |
| Cc1c(C(O)(C#CC2CC2)C(F)(F)F)ccc(C#N)c1Cl (stereo not drawn) | 15.8 nM | – |
| C=C(C)C(O)(c1ccc(C#N)c(C(F)(F)F)c1)C(F)(F)F (stereo not drawn) | 31.6 nM | – |
| Cc1c(C(O)(C(C)C)C(F)(F)F)ccc(C#N)c1Cl (stereo not drawn) | 0.794 nM | – |
| N#Cc1ccc(C(O)(c2cocn2)C(F)(F)F)cc1C(F)(F)F (stereo not drawn) | 1.26 nM | half-life [1]: 8 h; bioavailability [2]: 83%; solubility kinetic at 1 h [3]: > 700 µM |
| Cc1c(C(O)(c2cocn2)C(F)(F)F)ccc(C#N)c1C(F)(F)F (stereo not drawn) | 0.501 nM | half-life [1]: 5.5 h; bioavailability [2]: 100%; solubility kinetic at 1 h [3]: > 400 µM |
| Cc1c(C(O)(C(C)(C)C)C(F)(F)F)ccc(C#N)c1Cl (stereo not drawn) | 79.4 nM | – |
| CC(C)C(O)(c1ccc(C#N)c(Cl)c1Cl)C(F)(F)F (stereo not drawn) | 0.794 nM | – |
| CC(O)(c1ccc(C#N)c(Cl)c1Cl)C(F)(F)F (stereo not drawn) | 63.1 nM | – |
| N#Cc1ccc(C(O)(c2ccc(Cl)o2)C(F)(F)F)cc1C(F)(F)F (stereo not drawn) | 2.51 nM | – |
| C=CC(O)(c1ccc(C#N)c(C(F)(F)F)c1)C(F)(F)F (stereo not drawn) | 12.6 nM | – |
| Cc1c(C(O)(c2nccs2)C(F)(F)F)ccc(C#N)c1C(F)(F)F (stereo not drawn) | 10.5 nM | – |
| Cc1c(C(O)(C2CC2)C(F)(F)F)ccc(C#N)c1Cl (stereo not drawn) | 0.2 nM | – |
| Cc1c(C(O)(C(F)(F)F)C(F)(F)F)ccc(C#N)c1C(F)(F)F | 1.58 nM | – |
| CC(C)CC(O)(c1ccc(C#N)c(Cl)c1Cl)C(F)(F)F (stereo not drawn) | 3.16 nM | – |
| Cc1c(C(C)(C)C(O)C(F)(F)F)ccc(C#N)c1C(F)(F)F (stereo not drawn) | 15.8 nM | – |
| N#Cc1ccc(C(O)(C2CC2)C(F)(F)F)cc1Cl (stereo not drawn) | 0.398 nM | half-life [1]: 18 h; bioavailability [2]: 80%; clearance [4]: 12 mL/min/kg; solubility kinetic at 1 h [3]: > 400 µM |
| N#Cc1ccc(C(O)(C2CC2)C(F)(F)F)c(Cl)c1Cl (stereo not drawn) | 0.2 nM | – |
| CC(C)C(O)(c1ccc(C#N)c(Cl)c1)C(F)(F)F (stereo not drawn) | 3.98 nM | – |
| N#Cc1ccc(C(O)(c2ccco2)C(F)(F)F)cc1C(F)(F)F (stereo not drawn) | 1.26 nM | – |
| N#Cc1ccc(C(O)(CO)C(F)(F)F)cc1C(F)(F)F (stereo not drawn) | 10000 nM | – |
| Cc1c(C(O)(CC(C)(C)C)C(F)(F)F)ccc(C#N)c1Cl (stereo not drawn) | 3.98 nM | – |
| Cc1c(C(O)(C2CC2)C(F)(F)F)ccc(C#N)c1C(F)(F)F (stereo not drawn) | 0.0316 nM | half-life [1]: 10 h; bioavailability [2]: 37%; solubility kinetic at 1 h [3]: 245 µM (≈ 79.2 µg/mL) |

| Compound | EC50 (Androgen receptor) | further results |
| --- | --- | --- |
| N#Cc1ccc(C(O)(C(F)(F)F)C(F)(F)F)cc1C(F)(F)F | 15.8 nM | – |
| Cc1c(C#N)ccc(C(O)(CC(C)(C)C)C(F)(F)F)c1C (stereo not drawn) | 20 nM | – |
| CCC(O)(c1ccc(C#N)c(C(F)(F)F)c1)C(F)(F)F (stereo not drawn) | 3.98 nM | half-life [1]: 83 h; bioavailability [2]: 70% |
| CC(C)C(O)(c1ccc(C#N)c(C(F)(F)F)c1)C(F)(F)F (stereo not drawn) | 7.94 nM | – |
| Cc1c(C#N)ccc(C(O)(C2CC2)C(F)(F)F)c1C (stereo not drawn) | 1.58 nM | – |
| Cc1c(C(O)(c2ccc(Cl)s2)C(F)(F)F)ccc(C#N)c1C(F)(F)F (stereo not drawn) | 5.62 nM | – |
| CC(C)(C)CC(O)(c1ccc(C#N)c(Cl)c1Cl)C(F)(F)F (stereo not drawn) | 3.16 nM | – |
| N#Cc1ccc(C(O)(c2cscn2)C(F)(F)F)cc1C(F)(F)F (stereo not drawn) | 2 nM | – |
| Cc1c(C(O)(C(F)(F)F)C(F)(F)F)ccc(C#N)c1Cl | 20 nM | – |
| CCC(O)(c1ccc(C#N)c(Cl)c1Cl)C(F)(F)F (stereo not drawn) | 2.51 nM | – |
| Cc1c(C(C)(O)C(F)(F)F)ccc(C#N)c1C(F)(F)F (stereo not drawn) | 3.98 nM | – |
| N#Cc1ccc(C(O)(C2CC2)C(F)(F)F)cc1C(F)(F)F (stereo not drawn) | 0.158 nM | half-life [1]: 20 h; bioavailability [2]: 86% |
| Cc1c(C(O)(c2ccco2)C(F)(F)F)ccc(C#N)c1C(F)(F)F (stereo not drawn) | 0.251 nM | – |
| CCC(O)(c1ccc(C#N)c(Cl)c1C)C(F)(F)F (stereo not drawn) | 2 nM | – |
| N#Cc1ccc(C(O)(C2CCC2)C(F)(F)F)cc1Cl (stereo not drawn) | 1.58 nM | – |
| N#Cc1ccc(C(O)(c2ccc(Cl)s2)C(F)(F)F)cc1C(F)(F)F (stereo not drawn) | 20 nM | – |
| Cc1c(C(O)(C(C)C)C(F)(F)F)ccc(C#N)c1C(F)(F)F (stereo not drawn) | 0.251 nM | – |
| N#Cc1ccc(C(O)(c2nccs2)C(F)(F)F)cc1C(F)(F)F (stereo not drawn) | 2 nM | – |
| N#Cc1ccc(C(O)(C2CCC2)C(F)(F)F)cc1C(F)(F)F (stereo not drawn) | 1.58 nM | – |
| Cc1c(C#N)ccc(C(O)(C(C)C)C(F)(F)F)c1C (stereo not drawn) | 12.6 nM | – |
| Cc1c(C(O)(c2ccc(Cl)o2)C(F)(F)F)ccc(C#N)c1C(F)(F)F (stereo not drawn) | 2.88 nM | – |
| Cc1c(C(O)(c2cscn2)C(F)(F)F)ccc(C#N)c1C(F)(F)F (stereo not drawn) | 5.89 nM | – |
| CC(C)(C)C(O)(c1ccc(C#N)c(Cl)c1)C(F)(F)F (stereo not drawn) | 158 nM | – |
| N#Cc1ccc(C(O)(C2CCC2)C(F)(F)F)c(Cl)c1Cl (stereo not drawn) | 0.631 nM | – |
| Cc1c(C(O)(C2CCC2)C(F)(F)F)ccc(C#N)c1C(F)(F)F (stereo not drawn) | 0.2 nM | – |

Source: ChEMBL document CHEMBL3817832, “Optimizing Ligand Efficiency of Selective Androgen Receptor Modulators (SARMs)” (ACS Med Chem Lett, 2016)
